Reference: ChEMBL document CHEMBL1121403, “Synthesis and mutagenicity of A-ring reduced analogues of 7,12-dimethylbenz[a]anthracene” (1980)

Experiments:
Salmonella typhimurium [1] = test: Mutagenic activity by measuring net reverent colonies per 10 ug of compound with Salmonella Typhimurium (TA 98 strain) in presence of S9 fraction; type: functional, Salmonella enterica subsp. enterica serovar Typhimurium
Summary of the method: (§1)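 Standard Ames soft-agar plating with doses given in Me2SO. Five or more doses from 1 to ≥10 μg/plate were tested with and without S-9 mix from PCB-induced rat liver, at 20 μL S-9/plate from a common pool. Duplicate plates per dose, triplicate for spontaneous revertants. 2-Aminoanthracene served as activation control. Net revertants per 10 μg came from regression of the linear dose-response portion.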

Salmonella typhimurium [2] = test: Mutagenic activity by measuring net reverent colonies per 10 ug of compound with Salmonella Typhimurium (TA1537 strain) in absence of S9 fraction; type: functional, Salmonella enterica subsp. enterica serovar Typhimurium
Summary of the method: (§2)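 Frame-shift strain TA1537 in Ames soft-agar plating with doses given in Me2SO, tested at up to 15 or 10 μg/plate with and without S-9 (PCB-induced rat liver, 20 μL/plate). Duplicate plates per dose, triplicate spontaneous. Scored mutagenic if reversion was dose-dependent and at least twice spontaneous. Values were normalized to net revertants per 10 μg.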

Salmonella typhimurium [3] = test: Mutagenic activity by measuring net reverent colonies per 10 ug of compound with Salmonella Typhimurium (TA1537 strain) in presence of S9 fraction; type: functional, Salmonella enterica subsp. enterica serovar Typhimurium; summary of the method: as §2
Salmonella typhimurium [4] = test: Mutagenic activity by measuring net reverent colonies per 10 ug of compound with Salmonella Typhimurium (TA 100 strain) in absence of S9 fraction; type: functional, Salmonella enterica subsp. enterica serovar Typhimurium; summary of the method: as §1
Salmonella typhimurium [5] = test: Mutagenic activity by measuring net reverent colonies per 10 ug of compound with Salmonella Typhimurium (TA 100 strain) in presence of S9 fraction; type: functional, Salmonella enterica subsp. enterica serovar Typhimurium; summary of the method: as §1
Salmonella typhimurium [6] = test: Mutagenic activity by measuring net reverent colonies per 10 ug of compound with Salmonella Typhimurium (TA 98 strain) in absence of S9 fraction; type: functional, Salmonella enterica subsp. enterica serovar Typhimurium; summary of the method: as §1
Salmonella typhimurium [7] = test: Mutagenic activity by measuring net reverent colonies per 10 ug of compound with Salmonella Typhimurium (TA1537 strain) in absence of S9 fraction; - indicates no mutagenic response; type: functional, organism-based; settings: Salmonella enterica subsp. enterica serovar Typhimurium; summary of the method: as §2
Salmonella typhimurium [8] = test: Mutagenic activity by measuring net reverent colonies per 10 ug of compound with Salmonella Typhimurium (TA 100 strain) in absence of S9 fraction; - indicates no mutagenic response; type: functional, organism-based; settings: Salmonella enterica subsp. enterica serovar Typhimurium; summary of the method: as §1
Salmonella typhimurium [9] = test: Mutagenic activity by measuring net reverent colonies per 10 ug of compound with Salmonella Typhimurium (TA 98 strain) in absence of S9 fraction; - indicates no mutagenic response; type: functional, organism-based; settings: Salmonella enterica subsp. enterica serovar Typhimurium; summary of the method: as §1
Salmonella typhimurium [10] = test: Mutagenic activity by measuring net reverent colonies per 10 ug of compound with Salmonella Typhimurium (TA1537 strain) in presence of S9 fraction; - indicates no mutagenic response; type: functional, organism-based; settings: Salmonella enterica subsp. enterica serovar Typhimurium; summary of the method: as §2

Row | SMILES | Activity (Salmonella typhimurium [1]) | Activity (Salmonella typhimurium [2]) | Activity (Salmonella typhimurium [3]) | Activity (Salmonella typhimurium [4]) | Activity (Salmonella typhimurium [5]) | Activity (Salmonella typhimurium [6]) | Activity (Salmonella typhimurium [7]) | Activity (Salmonella typhimurium [8]) | Activity (Salmonella typhimurium [9]) | Activity (Salmonella typhimurium [10])
1 | Cc1c2ccccc2c(C)c2c3c(ccc12)CCCC3 | 78 | 42 | 7 | 173 | 270 | 47 |  |  |  | 
2 | Cc1c2ccccc2c(C)c2c1ccc1ccccc12 | 58 |  | 15 |  | 489 |  | Not toxic | Not toxic | Not toxic | 
3 | Cc1c2ccccc2c(C)c2c3c(ccc12)C=CCC3 | 25 |  |  | 58 | 69 | 146 | Not toxic |  |  | Not toxic
